Experimental data taken from PMC3032084 (Nature chemical biology, 2009).
“Also recorded” adds a separate entry of the source.

Columns and labels:
YFP-labeled PTHR = YFP-labeled PTHR (UniProt Q03431); assay: FRET or BRET
[1] = target: PTHR variant that lacks the N domain and is tagged extracellularly with GFP; assay: FRET or BRET
PTHR (GFP-N-PTHR) = target: T1, PTHR (GFP-N-PTHR) (Homo sapiens, UniProt Q03431); assay type: binding; conditions: for ligand dissociation after washout: GFP fluorescence recovery after rapid removal of ligand; for decrease in GFP emission: saturating concentration (15 μM), hormone binding to receptor
T1 sequence (Q03431 27-593): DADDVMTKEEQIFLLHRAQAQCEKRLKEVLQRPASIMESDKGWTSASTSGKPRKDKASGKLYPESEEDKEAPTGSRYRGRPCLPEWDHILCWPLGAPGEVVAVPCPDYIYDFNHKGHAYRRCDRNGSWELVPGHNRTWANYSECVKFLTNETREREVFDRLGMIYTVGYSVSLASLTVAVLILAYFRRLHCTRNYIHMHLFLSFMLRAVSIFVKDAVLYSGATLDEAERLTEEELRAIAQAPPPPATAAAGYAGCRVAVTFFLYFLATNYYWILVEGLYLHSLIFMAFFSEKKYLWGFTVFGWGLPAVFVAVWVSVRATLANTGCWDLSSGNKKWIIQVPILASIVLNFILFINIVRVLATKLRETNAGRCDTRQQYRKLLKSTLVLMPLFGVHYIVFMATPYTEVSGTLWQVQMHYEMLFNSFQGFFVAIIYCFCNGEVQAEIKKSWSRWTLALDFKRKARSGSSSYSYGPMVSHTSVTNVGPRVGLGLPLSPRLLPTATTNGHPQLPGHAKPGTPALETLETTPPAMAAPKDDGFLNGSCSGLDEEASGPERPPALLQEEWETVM

[2] = target: T2, PTHR co-expressed with DN-Gs (Homo sapiens, UniProt Q03431); assay: Ligand dissociation by FRET with co-expressed dominant-negative Gαs; assay type: binding; conditions: co-expression of DN-Gs
T2 sequence (Q03431 27-593): T1 sequence (Q03431 27-593)

GFP-N-PTHR = assay: Live cell confocal co-localization of ligand with GFP-N-PTHR; assay type: cell-based; conditions: TMR-labeled ligand, after washout
Gαs-GFP = assay: Live cell confocal co-localization of ligand with Gαs-GFP; assay type: cell-based; conditions: TMR-labeled ligand, after washout
Rab5-GFP = assay: Co-localization of ligand with Rab5-GFP early endosomes; assay type: cell-based; conditions: Rab5-GFP-transfected cells
How it was run: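 Live HEK293 cells transfected with Rab5-GFP were imaged at room temperature 48 h post-transfection by spinning-disc confocal microscopy. Cells were washed with HEPES buffer containing 0.1% BSA. TMR-labelled ligand was added and removed by perfusion. Z-stacks were taken at 0.3-μm steps. Co-localization was scored by Pearson's correlation coefficient.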

Rab7-GFP = assay: Co-localization of ligand with Rab7-GFP late endosomes; assay type: cell-based; conditions: even after 30 min of incubation
[3] = test system: early endosomal antigen 1 (EEA-1); assay: Co-localization of ligand with GFP-tagged EEA-1; assay type: cell-based; conditions: data not shown
adenylyl cyclases = assay: Co-localization of ligand with BODIPY-Fsk labeled adenylyl cyclases; assay type: cell-based; conditions: cells transiently transfected with PTHR
How it was run: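 HEK293 cells transiently transfected with PTHR. Cellular adenylyl cyclases labeled with BODIPY-labeled forskolin, which labels all cells. A TMR-labeled test peptide ligand marks only the PTHR-expressing cells. After ligand binding, the distribution of the BODIPY-Fsk signal is compared with the ligand signal (internalized punctae vs diffuse) by live-cell fluorescence imaging.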

PTHR (PTHR-CFP/YFP) = target: T3, PTHR (PTHR-CFP/YFP) (Homo sapiens, UniProt Q03431); assay: PTHR activation/deactivation by intramolecular FRET; assay type: cell-based; conditions: PTHR-CFP/YFP FRET after washout
T3 sequence (Q03431 27-462 limits assumed): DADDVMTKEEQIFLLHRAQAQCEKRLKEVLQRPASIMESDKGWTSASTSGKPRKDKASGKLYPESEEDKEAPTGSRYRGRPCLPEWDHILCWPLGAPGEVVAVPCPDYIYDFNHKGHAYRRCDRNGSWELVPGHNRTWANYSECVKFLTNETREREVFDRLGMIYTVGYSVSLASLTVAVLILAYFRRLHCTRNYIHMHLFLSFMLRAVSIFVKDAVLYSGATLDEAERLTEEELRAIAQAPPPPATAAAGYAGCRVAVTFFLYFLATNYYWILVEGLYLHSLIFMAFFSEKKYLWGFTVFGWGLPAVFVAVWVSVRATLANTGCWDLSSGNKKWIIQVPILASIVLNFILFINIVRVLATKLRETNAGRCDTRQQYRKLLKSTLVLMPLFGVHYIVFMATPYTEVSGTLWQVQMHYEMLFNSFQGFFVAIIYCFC

[4] = test system: cAMP via PTHR in HEK293 cells; assay: cAMP accumulation/degradation by FRET sensor Epac-CFP/YFP; assay type: cell-based; conditions: PTHrP1–36 100 nM, PTH1–34 text 1−10 nM
[5] = target: PTHR N-terminally tagged with green fluorescent protein (UniProt Q03431); assay: FRET or BRET
PTHR = conditions: membranes, ref [6]; cited from earlier work

Gs-CFP (Gαs/Gβ1/Gγ2-CFP) (from UniProt P63092 1-394; P62873 1-340; P59768 1-71) (complex; other documents disagree on this pair)
tau, PTHR-Gs dissociation (turn off) after washout of PTHrP(1-36) (YFP-labeled PTHR): 48.1 s
tau, PTHR-Gs interaction (switch on) with PTH(1-34) (YFP-labeled PTHR): 0.96 s
tau, PTHR-Gs interaction (switch on) with PTHrP(1-36) (YFP-labeled PTHR): 1.58 s

M-PTH(1-14) labelled with tetramethylrhodamine (peptide)
tau, dissociation (single step) [1]: 15.8 s

PTH1–34-TMR: PTH ligand tagged at Lys13 with tetramethylrhodamine
ligand dissociation after washout (PTHR (GFP-N-PTHR)): most of the ligand remaining bound to the receptor after washout
decrease in GFP emission (PTHR (GFP-N-PTHR)): ~ 20%
effect of DN-Gs on ligand release [2]: no effect
co-localization with GFP-N-PTHR (GFP-N-PTHR): strong co-localization with both GFP-N-PTHR and Gas-GFP; also recorded: little or no TMR fluorescence from PTH1–34-TMR was detected at the cell surface; also recorded: remained closely associated during receptor internalization
co-localization with Gαs-GFP (Gαs-GFP): strong co-localization with both GFP-N-PTHR and Gas-GFP; also recorded: persisted over a period of 30 min in endosomes but not at the cell surface
co-localization with Rab5-labeled endosomes (Rab5-GFP): all of the internalized PTH1–34-TMR co-localized with Rab5-labeled endosomes
co-localization with Rab7-GFP (Rab7-GFP): No co-localization
co-localization with EEA-1-GFP [3]: also co-localized with the early endosomal antigen 1 (EEA-1)
BODIPY-Fsk (adenylyl cyclase) distribution/co-localization with ligand (adenylyl cyclases): strongly co-localized with the ligand as internalized punctae

PTH1–84: PTH is represented by PTH1–84
persistence of active receptor state after ligand removal (PTHR (PTHR-CFP/YFP)): stable active state that persisted well after removal of ligand
Epac-FRET (cAMP) signal after ligand washout [4]: remained fully stable after washout

PTH(1-34) tagged at Lys13 with tetramethylrhodamine (peptide)
koff, fast step (intercept) [5]: 0.46 s⁻¹
tau fast, dissociation (turn off) [5]: 1.5 s
tau slow, association (switch on) [5]: 1.15 s

PTHrP1–36-TMR: TMR-labeled PTHrP1–36
ligand dissociation after washout (PTHR (GFP-N-PTHR)): complete dissociation of the ligand from the receptor
decrease in GFP emission (PTHR (GFP-N-PTHR)): ~ 20%
co-localization with GFP-N-PTHR (GFP-N-PTHR): did not co-localize with either GFP-N-PTHR or Gαs-GFP; also recorded: alone is detected as small puntae at internalized sites
co-localization with Gαs-GFP (Gαs-GFP): did not co-localize with either GFP-N-PTHR or Gαs-GFP; also recorded: only ligand-containing vesicles are observed
BODIPY-Fsk (adenylyl cyclase) distribution/co-localization with ligand (adenylyl cyclases): the labeled forskolin remained diffuse

^125I-PTH1–34: radioligand of PTH1–34
stability of radioligand binding with GTPγS (PTHR): remains mostly stable in the presence of GTPγS

^125I-PTHrP1–36: radioligand of PTHrP1–36
stability of radioligand binding with GTPγS (PTHR): mostly destabilized by GTPγS
